Data reported in ChEMBL document CHEMBL1649269, “In vitro activities of three new dihydrofolate reductase inhibitors against clinical isolates of gram-positive bacteria” (2009).
In brackets after ≈: the same amount, converted by molar mass.

Experiments:
[1] = system: Staphylococcus aureus; experiment: Antimicrobial activity against Heterovancomycin-resistant Staphylococcus aureus by agar dilution method; assay type: functional
How it was run: (§1)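 Clinical S. aureus isolates classed as hVISA or VISA by population analysis profiling. MICs by CLSI agar dilution, with S. aureus ATCC 29213 as control strain.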

[2] = system: Listeria monocytogenes; experiment: Antimicrobial activity against Listeria monocytogenes by agar dilution method; assay type: functional
How it was run: (§2)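 CLSI agar dilution MIC testing of clinical isolates of staphylococci and Listeria. S. aureus ATCC 29213 and S. pneumoniae ATCC 49619 served as control strains. The percentage of susceptible isolates was calculated from CLSI breakpoints.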

[3] = system: Corynebacterium sp.; experiment: Antimicrobial activity against Corynebacterium spp. by agar dilution method; assay type: functional
[4] = system: Staphylococcus; experiment: Antimicrobial activity against Coagulase-negative Staphylococcus assessed as susceptible isolates by agar dilution method; assay type: functional; how it was run: as §2
[5] = system: Streptococcus pneumoniae; experiment: Antimicrobial activity against Streptococcus pneumoniae by agar dilution method; assay type: functional
How it was run: (§3)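 Clinical isolates of beta-hemolytic streptococci, S. mitis and S. pneumoniae were tested by CLSI methodology, with Mueller-Hinton medium supplemented with 5% lysed horse blood. S. aureus ATCC 29213 and S. pneumoniae ATCC 49619 served as control strains. The percentage of susceptible isolates was derived from CLSI breakpoints.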

[6] = Antimicrobial activity against Group C Streptococcus assessed as susceptible isolates by agar dilution method; assay type: functional, Streptococcus sp. 'group C'; how it was run: as §3
[7] = Antimicrobial activity against Group G Streptococcus by agar dilution method; assay type: functional; conditions: Streptococcus sp. 'group G'; how it was run: as §3
[8] = system: Streptococcus sp. 'group B'; experiment: Antimicrobial activity against Group B Streptococcus assessed as susceptible isolates by agar dilution method; assay type: functional; how it was run: as §3
[9] = system: Streptococcus sp. 'group B'; experiment: Antimicrobial activity against Group B Streptococcus by agar dilution method; assay type: functional; how it was run: as §3
[10] = system: Staphylococcus; experiment: Antimicrobial activity against Coagulase-negative Staphylococcus by agar dilution method; assay type: functional; how it was run: as §2
[11] = system: Streptococcus mitis; experiment: Antimicrobial activity against Streptococcus mitis by broth dilution method
[12] = system: Staphylococcus aureus; experiment: Antimicrobial activity against methicillin-resistant Staphylococcus aureus by agar dilution method; assay type: functional
How it was run: (§4)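 MICs against clinical MRSA or MSSA isolates by CLSI agar dilution, with S. aureus ATCC 29213 as control strain. Percentage of susceptible isolates was calculated from the MICs using CLSI breakpoints.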

[13] = system: Staphylococcus aureus; experiment: Antimicrobial activity against methicillin-sensitive Staphylococcus aureus by agar dilution method; assay type: functional; how it was run: as §4
[14] = Antimicrobial activity against Group C Streptococcus by agar dilution method; assay type: functional; conditions: Streptococcus sp. 'group C'; how it was run: as §3
[15] = system: Staphylococcus aureus; experiment: Antimicrobial activity against vancomycin-resistant Staphylococcus aureus assessed as susceptible isolates by agar dilution method; assay type: functional
[16] = system: Staphylococcus aureus; experiment: Antimicrobial activity against Heterovancomycin-resistant Staphylococcus aureus assessed as susceptible isolates by agar dilution method; assay type: functional
[17] = system: Streptococcus sp. 'group A'; experiment: Antimicrobial activity against Group A Streptococcus by agar dilution method; assay type: functional; how it was run: as §3
[18] = system: Staphylococcus aureus; experiment: Antimicrobial activity against methicillin-sensitive Staphylococcus aureus assessed as susceptible isolates by agar dilution method; assay type: functional; how it was run: as §4
[19] = system: Streptococcus pneumoniae; experiment: Antimicrobial activity against Streptococcus pneumoniae assessed as susceptible isolates by agar dilution method; assay type: functional; how it was run: as §3
[20] = Antimicrobial activity against Group G Streptococcus assessed as susceptible isolates by agar dilution method; assay type: functional, Streptococcus sp. 'group G'; how it was run: as §3
[21] = system: Staphylococcus aureus; experiment: Antimicrobial activity against vancomycin-resistant Staphylococcus aureus by agar dilution method; assay type: functional; how it was run: as §1
[22] = system: Streptococcus sp. 'group A'; experiment: Antimicrobial activity against Group A Streptococcus assessed as susceptible isolates by agar dilution method; assay type: functional; how it was run: as §3
[23] = system: Staphylococcus aureus; experiment: Antimicrobial activity against methicillin-resistant Staphylococcus aureus assessed as susceptible isolates by agar dilution method; assay type: functional; how it was run: as §4

Row | SMILES | MIC50 [1] | MIC90 [1] | MIC50 [2] | MIC90 [2] | MIC50 [3] | MIC90 [3] | Activity [4] | MIC50 [5] | MIC90 [5] | MIC50 [7] | MIC90 [7] | MIC50 [9] | MIC90 [9] | MIC50 [10] | MIC90 [10] | MIC50 [11] | MIC50 [14] | MIC90 [14] | Activity [15] | Activity [16] | also measured
1 | CN(C)c1ccc(O)c2c1C[C@H]1C[C@H]3[C@H](N(C)C)C(O)=C(C(N)=O)C(=O)[C@@]3(O)C(O)=C1C2=O [MINOCYCLINE] | 0.25 µg/mL (≈ 0.546 µM) | 0.5 µg/mL (≈ 1.09 µM) | 0.25 µg/mL (≈ 0.546 µM) | 16 µg/mL (≈ 35 µM) | 2 µg/mL (≈ 4.37 µM) | 16 µg/mL (≈ 35 µM) | 96% | 0.25 µg/mL (≈ 0.546 µM) | 0.25 µg/mL (≈ 0.546 µM) | 0.25 µg/mL (≈ 0.546 µM) | 16 µg/mL (≈ 35 µM) | 16 µg/mL (≈ 35 µM) | 32 µg/mL (≈ 69.9 µM) | 0.5 µg/mL (≈ 1.09 µM) | 2 µg/mL (≈ 4.37 µM) | 0.25 µg/mL (≈ 0.546 µM) | 0.25 µg/mL (≈ 0.546 µM) | 4 µg/mL (≈ 8.74 µM) | 96% | 92% | MIC [2]: 0.25 µg/mL (≈ 0.546 µM); Activity [6]: 84%; Activity [8]: 29%; MIC [11]: 0.25 µg/mL (≈ 0.546 µM); MIC [12]: 0.25 µg/mL (≈ 0.546 µM); MIC50 [12]: 0.25 µg/mL (≈ 0.546 µM); MIC90 [12]: 0.25 µg/mL (≈ 0.546 µM); MIC [13]: 0.25 µg/mL (≈ 0.546 µM); MIC50 [13]: 0.25 µg/mL (≈ 0.546 µM); MIC90 [13]: 0.25 µg/mL (≈ 0.546 µM); MIC [17]: 0.12 µg/mL (≈ 0.262 µM); MIC50 [17]: 0.12 µg/mL (≈ 0.262 µM); MIC90 [17]: 0.25 µg/mL (≈ 0.546 µM); Activity [18]: 100%; Activity [19]: 93%; Activity [20]: 75%; MIC50 [21]: 1 µg/mL (≈ 2.19 µM); MIC90 [21]: 4 µg/mL (≈ 8.74 µM); Activity [22]: 100%
2 | COc1c(N2C[C@@H]3CCCN[C@@H]3C2)c(F)cc2c(=O)c(C(=O)O)cn(C3CC3)c12 [MOXIFLOXACIN] | 4 µg/mL (≈ 9.96 µM) | 4 µg/mL (≈ 9.96 µM) | 0.5 µg/mL (≈ 1.25 µM) | 1 µg/mL (≈ 2.49 µM) | 1 µg/mL (≈ 2.49 µM) | 8 µg/mL (≈ 19.9 µM) | 55% | 0.25 µg/mL (≈ 0.623 µM) | 0.25 µg/mL (≈ 0.623 µM) | 0.25 µg/mL (≈ 0.623 µM) | 0.5 µg/mL (≈ 1.25 µM) | 0.25 µg/mL (≈ 0.623 µM) | 0.5 µg/mL (≈ 1.25 µM) | 0.25 µg/mL (≈ 0.623 µM) | 8 µg/mL (≈ 19.9 µM) | 0.25 µg/mL (≈ 0.623 µM) | 0.25 µg/mL (≈ 0.623 µM) | 0.5 µg/mL (≈ 1.25 µM) | 0% | 8% | MIC [2]: 0.5 µg/mL (≈ 1.25 µM); Activity [23]: 4%; MIC [7]: 0.25 µg/mL (≈ 0.623 µM); MIC [9]: 0.25 µg/mL (≈ 0.623 µM); MIC [14]: 0.25 µg/mL (≈ 0.623 µM); MIC [17]: 0.25 µg/mL (≈ 0.623 µM); MIC50 [17]: 0.25 µg/mL (≈ 0.623 µM); MIC90 [17]: 0.5 µg/mL (≈ 1.25 µM); Activity [18]: 92%; Activity [19]: 100%; MIC [21]: 8 µg/mL (≈ 19.9 µM); MIC50 [21]: 8 µg/mL (≈ 19.9 µM); MIC90 [21]: 8 µg/mL (≈ 19.9 µM)
3 | COc1cc(Cc2cnc(N)nc2N)cc(OC)c1OC [TRIMETHOPRIM] | 1 µg/mL (≈ 3.44 µM) | 16 µg/mL (≈ 55.1 µM) | 0.06 µg/mL (≈ 0.207 µM) | 0.06 µg/mL (≈ 0.207 µM) | 16 µg/mL (≈ 55.1 µM) | 16 µg/mL (≈ 55.1 µM) | 48% | 1 µg/mL (≈ 3.44 µM) | 4 µg/mL (≈ 13.8 µM) | 1 µg/mL (≈ 3.44 µM) | 1 µg/mL (≈ 3.44 µM) | 1 µg/mL (≈ 3.44 µM) | 1 µg/mL (≈ 3.44 µM) | 16 µg/mL (≈ 55.1 µM) | 32 µg/mL (≈ 110 µM) | 4 µg/mL (≈ 13.8 µM) | 0.5 µg/mL (≈ 1.72 µM) | 1 µg/mL (≈ 3.44 µM) | 71% | 80% | Activity [23]: 80%; MIC [11]: < 0.008 µg/mL; MIC50 [12]: 0.25 µg/mL (≈ 0.861 µM); MIC90 [12]: 32 µg/mL (≈ 110 µM); MIC50 [13]: 1 µg/mL (≈ 3.44 µM); MIC90 [13]: 2 µg/mL (≈ 6.89 µM); MIC50 [17]: 0.5 µg/mL (≈ 1.72 µM); MIC90 [17]: 1 µg/mL (≈ 3.44 µM); Activity [18]: 92%; MIC50 [21]: 1 µg/mL (≈ 3.44 µM); MIC90 [21]: 32 µg/mL (≈ 110 µM)
4 | CN[C@H](CC(C)C)C(=O)N[C@H]1C(=O)N[C@@H](CC(N)=O)C(=O)N[C@H]2C(=O)N[C@H]3C(=O)N[C@H](C(=O)N[C@H](C(=O)O)c4cc(O)cc(O)c4-c4cc3ccc4O)[C@H](O)c3ccc(c(Cl)c3)Oc3cc2cc(c3O[C@@H]2O[C@H](CO)[C@@H](O)[C@H](O)[C@H]2O[C@H]2C[C@](C)(N)[C@H](O)[C@H](C)O2)Oc2ccc(cc2Cl)[C@H]1O [VANCOMYCIN] | 1 µg/mL (≈ 0.69 µM) | 2 µg/mL (≈ 1.38 µM) | 1 µg/mL (≈ 0.69 µM) | 1 µg/mL (≈ 0.69 µM) | 0.25 µg/mL (≈ 0.173 µM) | 0.5 µg/mL (≈ 0.345 µM) | 100% | 0.12 µg/mL (≈ 0.0828 µM) | 0.25 µg/mL (≈ 0.173 µM) | 0.12 µg/mL (≈ 0.0828 µM) | 0.12 µg/mL (≈ 0.0828 µM) | 0.25 µg/mL (≈ 0.173 µM) | 0.25 µg/mL (≈ 0.173 µM) | 1 µg/mL (≈ 0.69 µM) | 2 µg/mL (≈ 1.38 µM) | 1 µg/mL (≈ 0.69 µM) | 0.12 µg/mL (≈ 0.0828 µM) | 0.5 µg/mL (≈ 0.345 µM) | 52% | 96% | MIC [2]: 1 µg/mL (≈ 0.69 µM); Activity [23]: 100%; Activity [6]: 100%; MIC [7]: 0.12 µg/mL (≈ 0.0828 µM); Activity [8]: 100%; MIC50 [12]: 1 µg/mL (≈ 0.69 µM); MIC90 [12]: 1 µg/mL (≈ 0.69 µM); MIC50 [13]: 1 µg/mL (≈ 0.69 µM); MIC90 [13]: 1 µg/mL (≈ 0.69 µM); MIC [14]: 0.12 µg/mL (≈ 0.0828 µM); MIC50 [17]: 0.25 µg/mL (≈ 0.173 µM); MIC90 [17]: 0.25 µg/mL (≈ 0.173 µM); Activity [18]: 100%; Activity [19]: 100%; Activity [20]: 100%; MIC50 [21]: 2 µg/mL (≈ 1.38 µM); MIC90 [21]: 4 µg/mL (≈ 2.76 µM); Activity [22]: 100%
